# Measured values taken from PubChem BioAssay.
# Activity calls are given as the source filed them.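 The calls were made as follows, unless noted: active = inhibition at or above 50% relative to wild type and mutant plate controls; inactive = inhibition below 50%.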
# Columns and labels:
# [1] = inhibitors of TNFa-induced NFkB p65 translocation, primary screen, imaging, HUVEC, MLSMR starter and 10KST1 sets (AID 438;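 active = inhibition above 20% together with a positive visual image hit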;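 also: compound added about 3h40 before a 20 min TNFalpha stimulation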;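 as to inhibition: signal is the nuclear over cytoplasmic p65 intensity ratio per well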); conditions: HUVEC TNFa-induced p65 nuclear translocation; cell count: measured here: nuclei count (cytotoxicity indicator), at 2.08 µM; inhibition: at 2 µM, stronger effect = higher value, 0% TNFa-plus-vehicle, 100% no-TNFa wells
# [2] = inhibitors of E-selectin induction by TNFa, primary screen, imaging, HUVEC, immunofluorescence, MLSMR starter and 10KST1 sets (AID 487;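 active = visually confirmed hit in the image check and inhibition above 20%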;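 as to inhibition: signal is fraction of cell area covered by stained E-selectin grains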;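 as to nuclei count: 100% = median nuclei count of all wells on the same plate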); conditions: HUVEC TNFalpha-induced E-selectin immunofluorescence imaging, at 2 µM; inhibition: stronger effect = higher value; nuclei count: measured here: cell number, toxicity
# [3] = DUSP6 inhibitors restoring Erk phosphorylation by chemical complementation, primary imaging in DUSP6-transfected HeLa (AID 609;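 active = compounds giving at least 50% inhibition in the cell-based MKP-3 phosphatase rescue imaging test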;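 as to inhibition: phospho-Erk level distribution per well compared with pooled transfected vehicle control wells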); conditions: HeLa MKP-3 transfected, phospho-Erk imaging KS statistic, at 10 µM, cells stimulated with TPA for 15 min
# [4] = biological target: Dual specificity protein phosphatase 6 (Homo sapiens) (UniProt Q16828); assay: as above; conditions: HeLa MKP-3 transfected, phospho-Erk imaging KS statistic; at 10 µM; stronger effect = higher value; cells stimulated with TPA for 15 min
# Dual specificity protein phosphatase 6 (Homo sapiens), sequence (Q16828 whole entry, looked up): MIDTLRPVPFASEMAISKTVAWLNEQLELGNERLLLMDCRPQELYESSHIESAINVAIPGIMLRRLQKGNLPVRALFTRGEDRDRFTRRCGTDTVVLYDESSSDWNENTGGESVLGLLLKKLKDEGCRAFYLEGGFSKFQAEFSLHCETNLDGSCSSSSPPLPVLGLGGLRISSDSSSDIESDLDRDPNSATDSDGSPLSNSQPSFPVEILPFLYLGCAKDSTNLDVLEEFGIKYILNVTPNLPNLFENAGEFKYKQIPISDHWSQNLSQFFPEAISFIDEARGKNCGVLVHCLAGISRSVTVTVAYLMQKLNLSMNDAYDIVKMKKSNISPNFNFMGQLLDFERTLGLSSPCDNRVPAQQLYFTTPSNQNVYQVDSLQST
# [5] = biological target: Voltage-gated potassium channel subunit beta-2 (Rattus norvegicus) (UniProt P62483); assay: KvBeta enzyme negative modulators, primary screen, biochemical, NADPH fluorescence (AID 622;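 active = fluorescence slope higher than the sample average by over 3 SD, cut at about -0.22 in these data, passing the limit was not always enough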;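 also: slope of raw intensity against log time taken from 70 to 1610 s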); conditions: recombinant KvBeta, 4-cyanobenzaldehyde reduction, at 10 µM, stronger effect = higher value
# Voltage-gated potassium channel subunit beta-2 (Rattus norvegicus), sequence (P62483 whole entry, looked up): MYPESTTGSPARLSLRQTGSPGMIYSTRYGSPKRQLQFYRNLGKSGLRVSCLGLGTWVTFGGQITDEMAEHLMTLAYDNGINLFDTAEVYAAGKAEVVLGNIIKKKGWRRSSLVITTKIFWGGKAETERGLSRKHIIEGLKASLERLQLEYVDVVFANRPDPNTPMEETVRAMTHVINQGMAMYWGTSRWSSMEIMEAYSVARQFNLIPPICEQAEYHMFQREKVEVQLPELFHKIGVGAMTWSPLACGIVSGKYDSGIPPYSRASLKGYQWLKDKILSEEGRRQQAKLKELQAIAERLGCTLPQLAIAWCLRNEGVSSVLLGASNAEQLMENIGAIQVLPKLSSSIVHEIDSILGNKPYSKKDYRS
# [6] = biological target: Voltage-gated potassium channel subunit beta-2 (Rattus norvegicus) (UniProt P62483); assay: KvBeta positive modulators, primary screen, biochemical, NADPH fluorescence (AID 623;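 active = NADPH fluorescence slope more negative than the mean of all samples by about 3 SD, 99.7% confidence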;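 also: fluorescence intensity change per second fitted from 20 to 320 s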); conditions: Recombinant KvBeta, NADPH fluorescence decrease slope, 10 min; at 10 µM; stronger effect = lower value
# [7] = biological target: Alpha-2C adrenergic receptor (Homo sapiens) (UniProt P18825); assay: modulators of alpha2C/GIRK thallium flux, primary screen, cell-based, HEK293 alpha2C/GIRK1/2 (AID 624;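 active = fluorescence slope after compound addition differing from the mean of all screened samples at 99.7% confidence, in either direction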;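 also: slope of fluorescence ratio to pre-addition baseline per second over 15 to 24 s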); conditions: thallium flux BTC fluorescence, at 10 µM, actives lie on both sides
# Alpha-2C adrenergic receptor (Homo sapiens), sequence (P18825 whole entry, looked up): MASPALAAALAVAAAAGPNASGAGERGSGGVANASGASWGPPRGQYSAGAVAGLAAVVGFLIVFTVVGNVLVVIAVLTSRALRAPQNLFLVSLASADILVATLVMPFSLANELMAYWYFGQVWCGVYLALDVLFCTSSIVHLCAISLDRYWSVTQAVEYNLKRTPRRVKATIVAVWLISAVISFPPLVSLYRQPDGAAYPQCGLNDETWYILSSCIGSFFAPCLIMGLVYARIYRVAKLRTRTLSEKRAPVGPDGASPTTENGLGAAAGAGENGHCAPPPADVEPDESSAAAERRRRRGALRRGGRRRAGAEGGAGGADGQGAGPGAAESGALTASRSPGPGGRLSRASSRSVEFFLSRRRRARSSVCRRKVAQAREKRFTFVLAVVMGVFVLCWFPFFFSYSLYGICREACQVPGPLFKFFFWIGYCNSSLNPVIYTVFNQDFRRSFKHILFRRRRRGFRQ
# [8] = inhibitors of larval lipid processing in zebrafish, primary screen, whole organism, PED6 fluorescence, gall bladder and intestine (AID 686;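 active = a full or partial loss of lipid-probe fluorescence in the fish gall bladder, intestine or both, judged by eye; inactive = no fluorescence loss, or compound toxic to the fish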;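 also: larvae 5 to 7 days old with five fish per well; signal comes from phospholipase A2 cleavage of quenched PED6 carried via bile; overnight exposure to compound and PED6 before scoring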); conditions: Zebrafish larvae PED6 lipid processing, fluorescence scoring; screened at 20 µM (by protocol)
# Procedure, shortened: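 Doses: 20 µM single dose. Test system: live zebrafish larvae aged 5-7 days, whole organism. Quantity: five larvae per well. Measured by: By-eye fluorescence microscopy. Reagent: ingested quenched lipid PED6 at 100 nM. Read-out: visual per-well fluorescence inhibition score. Times: overnight exposure of larvae to compound plus PED6.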
# [9] = inhibitors of Chlamydomonas gravitaxis, primary screen, whole organism, Chlamydomonas reinhardtii, WT vs cilia-less mutant, absorbance, 96-well (AID 463189); conditions: OD600 absorbance, 2 days, at 10 µM, stronger effect = higher value;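 also: 0% = wild type cc124 cells in DMSO and 100% = ciliumless bld1 mutant cells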
# [10] = measured here: cell density z-score
# [11] = measured here: nuclear c-Myc green intensity z-score
# [12] = measured here: nuclear pErk red intensity z-score, stronger effect = higher value
smiles,measurement,setting,value
C=CCSc1nc(C)c(CC=C)c(=O)[nH]1,cell count,[1],482
same,inhibition,[1],-4.7% (inactive)
same,inhibition,[2],-71.1% (inactive)
same,nuclei count,[2],87.6%
same,z-score,[3]; [10],0.711
same,z-score,[3]; [11],-0.59
same,z-score,[3]; [12],0.352
same,inhibition,[4],11.9% (inactive)
same,fluorescence slope,[5],-0.472 (inactive)
same,NADPH fluorescence slope,[6],-1.2e-06 (inactive)
same,slope,[7],0.00783 (inactive)
same,outcome,[8],inactive
same,inhibition,[9],31.6% (inactive)
COc1ccc2[nH]c(C)c(C(=O)CN3CCc4cc(OC)c(OC)cc4C3)c2c1,cell count,[1],520
same,inhibition,[1],3.2% (inactive)
same,inhibition,[2],7.5% (inactive)
same,nuclei count,[2],117%
same,z-score,[3]; [10],-1.28
same,z-score,[3]; [11],1.53
same,z-score,[3]; [12],-1.2
same,inhibition,[4],-8.76% (inactive)
same,fluorescence slope,[5],-0.205 (inactive)
same,NADPH fluorescence slope,[6],-2e-05 (inactive)
same,slope,[7],0.00464 (inactive)
same,outcome,[8],inactive
same,inhibition,[9],22.2% (inactive)
COc1ccc(OC)c(C2=Nn3c(nnc3-c3ccco3)SC2)c1,cell count,[1],675
same,inhibition,[1],1.9% (inactive)
same,inhibition,[2],-139% (inactive)
same,nuclei count,[2],150%
same,z-score,[3]; [10],-0.0454
same,z-score,[3]; [11],1.22
same,z-score,[3]; [12],0.484
same,inhibition,[4],-2.47% (inactive)
same,fluorescence slope,[5],-0.399 (inactive)
same,NADPH fluorescence slope,[6],-0.000127 (inactive)
same,slope,[7],0.00666 (inactive)
same,outcome,[8],inactive
same,inhibition,[9],-10.3% (inactive)
COc1cccc(-c2nnc3sc(-c4cccs4)nn23)c1,cell count,[1],595
same,inhibition,[1],-9.3% (inactive)
same,inhibition,[2],-23% (inactive)
same,nuclei count,[2],158%
same,z-score,[3]; [10],-0.757
same,z-score,[3]; [11],0.596
same,z-score,[3]; [12],-0.177
same,inhibition,[4],-11.5% (inactive)
same,fluorescence slope,[5],-0.406 (inactive)
same,NADPH fluorescence slope,[6],-0.000146 (inactive)
same,slope,[7],0.00547 (inactive)
same,outcome,[8],inactive
same,inhibition,[9],67.3% (active)
N#Cc1c(NC(=O)CCC(=O)O)sc2c1CCCC2,cell count,[1],715
same,inhibition,[1],-11.6% (inactive)
same,inhibition,[2],-10.3% (inactive)
same,nuclei count,[2],186%
same,z-score,[3]; [10],-1.16
same,z-score,[3]; [11],1.41
same,z-score,[3]; [12],-1.22
same,inhibition,[4],-7.28% (inactive)
same,fluorescence slope,[5],-0.388 (inactive)
same,NADPH fluorescence slope,[6],-5e-05 (inactive)
same,slope,[7],0.00575 (inactive)
same,outcome,[8],inactive
same,inhibition,[9],-7.91% (inactive)
O=C(c1cncc(Br)c1)N1CCCc2ccccc21,cell count,[1],517
same,inhibition,[1],-1.1% (inactive)
same,inhibition,[2],51.3% (inactive)
same,nuclei count,[2],97.5%
same,z-score,[3]; [10],0.808
same,z-score,[3]; [11],-0.814
same,z-score,[3]; [12],-0.316
same,inhibition,[4],-7.86% (inactive)
same,fluorescence slope,[5],-0.448 (inactive)
same,NADPH fluorescence slope,[6],-1.4e-05 (inactive)
same,slope,[7],0.00474 (inactive)
same,outcome,[8],inactive
same,inhibition,[9],-3.67% (inactive)
COc1cccc(-c2nnc3sc(-c4ccc(Cl)cc4)nn23)c1,cell count,[1],588
same,inhibition,[1],3.2% (inactive)
same,inhibition,[2],19.9% (inactive)
same,nuclei count,[2],102%
same,z-score,[3]; [10],0.426
same,z-score,[3]; [11],-0.269
same,z-score,[3]; [12],0.00297
same,inhibition,[4],-4.27% (inactive)
same,fluorescence slope,[5],-0.385 (inactive)
same,NADPH fluorescence slope,[6],-1.5e-05 (inactive)
same,slope,[7],0.00661 (inactive)
same,outcome,[8],inactive
same,inhibition,[9],5.02% (inactive)
N#CC1=C(SCC(=O)c2ccc(Cl)cc2)NC2=C(C(=O)CCC2)C1c1ccco1 (configuration not stated),cell count,[1],362
same,inhibition,[1],-6.1% (inactive)
same,inhibition,[2],-118% (inactive)
same,nuclei count,[2],147%
same,z-score,[3]; [10],1.13
same,z-score,[3]; [11],-0.168
same,z-score,[3]; [12],-0.867
same,inhibition,[4],9.42% (inactive)
same,fluorescence slope,[5],-0.422 (inactive)
same,NADPH fluorescence slope,[6],-0.000127 (inactive)
same,slope,[7],0.00564 (inactive)
same,outcome,[8],active; weak signal in gallbladder and intestine
same,inhibition,[9],13.1% (inactive)
Cn1nnnc1-c1cc(Br)ccc1NC(=O)c1ccccc1,cell count,[1],397
same,inhibition,[1],-1.8% (inactive)
same,inhibition,[2],-2.9% (inactive)
same,nuclei count,[2],93.6%
same,z-score,[3]; [10],-0.94
same,z-score,[3]; [11],1.01
same,z-score,[3]; [12],-1.17
same,inhibition,[4],-8.27% (inactive)
same,fluorescence slope,[5],-0.39 (inactive)
same,NADPH fluorescence slope,[6],7.2e-07 (inactive)
same,slope,[7],0.00973 (inactive)
same,outcome,[8],inactive
same,inhibition,[9],-4.44% (inactive)
COc1cccc(-c2nn3c(-c4ccco4)nnc3s2)c1,cell count,[1],611
same,inhibition,[1],-8.6% (inactive)
same,inhibition,[2],16.8% (inactive)
same,nuclei count,[2],155%
same,z-score,[3]; [10],0.808
same,z-score,[3]; [11],-0.226
same,z-score,[3]; [12],-0.00224
same,inhibition,[4],2.92% (inactive)
same,fluorescence slope,[5],-0.406 (inactive)
same,NADPH fluorescence slope,[6],-0.000142 (inactive)
same,slope,[7],0.00559 (inactive)
same,outcome,[8],inactive
same,inhibition,[9],-2.32% (inactive)
COC(=O)c1ccc(C2C(C(=O)c3cc4ccccc4o3)=C(O)C(=O)N2CCCN(C)C)cc1 (configuration not stated),cell count,[1],423
same,inhibition,[1],-8.1% (inactive)
same,inhibition,[2],-11.6% (inactive)
same,nuclei count,[2],167%
same,z-score,[3]; [10],0.389
same,z-score,[3]; [11],1.47
same,z-score,[3]; [12],0.581
same,inhibition,[4],-6.48% (inactive)
same,fluorescence slope,[5],-0.405 (inactive)
same,NADPH fluorescence slope,[6],-7.3e-05 (inactive)
same,slope,[7],0.00626 (inactive)
same,outcome,[8],inactive
same,inhibition,[9],-1.14% (inactive)
CC1(C)Cc2c(C#N)c(NCC3CCCO3)nc(-c3ccco3)c2CO1 (configuration not stated),cell count,[1],508
same,inhibition,[1],-1.3% (inactive)
same,inhibition,[2],-83% (inactive)
same,nuclei count,[2],123%
same,z-score,[3]; [10],-1.04
same,z-score,[3]; [11],1.4
same,z-score,[3]; [12],-1.27
same,inhibition,[4],11.9% (inactive)
same,fluorescence slope,[5],-0.337 (inactive)
same,NADPH fluorescence slope,[6],1e-05 (inactive)
same,slope,[7],0.00551 (inactive)
same,outcome,[8],inactive
same,inhibition,[9],1.27% (inactive)
CC(C)OC(=O)c1nn2c(C(F)(F)F)cc(-c3ccc(Br)o3)nc2c1Br,cell count,[1],519
same,inhibition,[1],-4.9% (inactive)
same,inhibition,[2],5.6% (inactive)
same,nuclei count,[2],127%
same,z-score,[3]; [10],-1.28
same,z-score,[3]; [11],-0.277
same,z-score,[3]; [12],1.66
same,inhibition,[4],-9.7% (inactive)
same,fluorescence slope,[5],-0.29 (inactive)
same,NADPH fluorescence slope,[6],-4.3e-06 (inactive)
same,slope,[7],0.00144 (inactive)
same,outcome,[8],inactive
same,inhibition,[9],18.5% (inactive)
O=C(OCCN1CCOCC1)c1ccc(OCCN2CCOCC2)cc1,cell count,[1],573
same,inhibition,[1],-2.2% (inactive)
same,inhibition,[2],-54.5% (inactive)
same,nuclei count,[2],130%
same,z-score,[3]; [10],-0.658
same,z-score,[3]; [11],0.853
same,z-score,[3]; [12],0.881
same,inhibition,[4],1.75% (inactive)
same,fluorescence slope,[5],-0.555 (inactive)
same,NADPH fluorescence slope,[6],-5.3e-05 (inactive)
same,slope,[7],0.00568 (inactive)
same,outcome,[8],inactive
same,inhibition,[9],32.3% (inactive)
